Assay results as given in ChEMBL document CHEMBL4261658, “4-Hydroxy-3-nitro-5-ureido-benzenesulfonamides Selectively Target the Tumor-Associated Carbonic Anhydrase Isoforms IX and XII Showing Hypoxia-Enhanced Antiproliferative Profiles” (J Med Chem, 2018).

Columns and labels:
Carbonic anhydrase 9 = Carbonic anhydrase 9 (Homo sapiens, UniProt Q16790); experiment: Inhibition of carbonic anhydrase 9 (unknown origin) preincubated for 15 mins by stopped flow CO2 hydration assay
Carbonic anhydrase 12 = Carbonic anhydrase 12 (Homo sapiens, UniProt O43570)
Carbonic anhydrase 12, sequence (O43570 whole entry): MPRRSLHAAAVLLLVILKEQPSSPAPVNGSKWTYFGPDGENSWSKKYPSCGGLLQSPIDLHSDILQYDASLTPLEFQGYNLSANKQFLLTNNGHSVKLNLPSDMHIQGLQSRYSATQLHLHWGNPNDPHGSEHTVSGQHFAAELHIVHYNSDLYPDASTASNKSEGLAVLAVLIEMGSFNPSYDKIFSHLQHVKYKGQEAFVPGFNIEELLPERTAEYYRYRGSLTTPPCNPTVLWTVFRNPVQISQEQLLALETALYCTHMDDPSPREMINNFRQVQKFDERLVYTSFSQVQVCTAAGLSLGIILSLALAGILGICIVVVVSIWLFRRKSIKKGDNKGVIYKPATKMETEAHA

HT-29 [1] = experiment: Cytotoxicity against human HT-29 cells assessed as reduction in cell viability after 48 hrs under normoxic conditions by MTT assay; assay type: functional, cell-based; conditions: for IC50: HT-29, 48 h
In short: (§1)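 Cells cultured in high-glucose DMEM with 20% FBS at 37 °C and 5% CO2, seeded at 1x10^4/well, then dosed 24 h later (0–200 μM) for 48 h. Hypoxia: 1% O2, 5% CO2, balance N2 in a hypoxic workstation; normoxia: 20% O2 in air, 5% CO2. MTT (1 mg/ml) for 30 min at 37 °C, formazan dissolved in DMSO, A550. Untreated control set to 100%; quadruplicates, ≥3 cell batches, mean ± S.E.M.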

MDA-MB-231 [2] = experiment: Cytotoxicity against human MDA-MB-231 cells assessed as reduction in cell viability after 48 hrs under normoxic conditions by MTT assay; assay type: functional, cell-based; conditions: for IC50: MDA-MB-231, 48 h; in short: as §1
PC-3 [3] = experiment: Cytotoxicity against human PC3 cells assessed as reduction in cell viability after 48 hrs under normoxic conditions by MTT assay; assay type: functional, cell-based; conditions: for IC50: PC-3, 48 h; in short: as §1
HT-29 [4] = experiment: Cytotoxicity against human HT-29 cells assessed as reduction in cell viability after 48 hrs under hypoxic conditions by MTT assay; assay type: functional, cell-based; conditions: for IC50: HT-29, 48 h; in short: as §1
MDA-MB-231 [5] = experiment: Cytotoxicity against human MDA-MB-231 cells assessed as reduction in cell viability after 48 hrs under hypoxic conditions by MTT assay; assay type: functional, cell-based; conditions: for IC50: MDA-MB-231, 48 h; in short: as §1
PC-3 [6] = experiment: Cytotoxicity against human PC3 cells assessed as reduction in cell viability after 48 hrs under hypoxic conditions by MTT assay; assay type: functional, cell-based; conditions: for IC50: PC-3, 48 h; in short: as §1
MDA-MB-231 [7] = experiment: Cytotoxicity against human MDA-MB-231 cells assessed as cell viability at 200 uM after 48 hrs under hypoxic conditions by MTT assay (reference value: 100%); assay type: functional; conditions: MDA-MB-231, 48 h, read-out: Activity; in short: as §1
MDA-MB-231 [8] = experiment: Cytotoxicity against human MDA-MB-231 cells assessed as cell viability at 30 uM after 48 hrs under normoxic conditions by MTT assay (reference value: 100%); assay type: functional; conditions: MDA-MB-231, 48 h, read-out: Activity; in short: as §1
MDA-MB-231 [9] = experiment: Cytotoxicity against human MDA-MB-231 cells assessed as cell viability at 100 uM after 48 hrs under normoxic conditions by MTT assay (reference value: 100%); assay type: functional; conditions: MDA-MB-231, 48 h, read-out: Activity; in short: as §1
MDA-MB-231 [10] = experiment: Cytotoxicity against human MDA-MB-231 cells assessed as cell viability at 200 uM after 48 hrs under normoxic conditions by MTT assay (reference value: 100%); assay type: functional; conditions: MDA-MB-231, 48 h, read-out: Activity; in short: as §1
MDA-MB-231 [11] = experiment: Cytotoxicity against human MDA-MB-231 cells assessed as cell viability at 100 uM after 48 hrs under hypoxic conditions by MTT assay (reference value: 100%); assay type: functional; conditions: MDA-MB-231, 48 h, read-out: Activity; in short: as §1
MDA-MB-231 [12] = experiment: Cytotoxicity against human MDA-MB-231 cells assessed as cell viability at 30 uM after 48 hrs under hypoxic conditions by MTT assay (reference value: 100%); assay type: functional; conditions: MDA-MB-231, 48 h, read-out: Activity; in short: as §1
PC-3 [13] = experiment: Cytotoxicity against human PC3 cells assessed as cell viability at 30 uM after 48 hrs under normoxic conditions by MTT assay (reference value: 100%); assay type: functional; conditions: PC-3, 48 h, read-out: Activity; in short: as §1
PC-3 [14] = experiment: Cytotoxicity against human PC3 cells assessed as cell viability at 100 uM after 48 hrs under normoxic conditions by MTT assay (reference value: 100%); assay type: functional; conditions: PC-3, 48 h, read-out: Activity; in short: as §1
PC-3 [15] = experiment: Cytotoxicity against human PC3 cells assessed as cell viability at 200 uM after 48 hrs under normoxic conditions by MTT assay (reference value: 100%); assay type: functional; conditions: PC-3, 48 h, read-out: Activity; in short: as §1
PC-3 [16] = experiment: Cytotoxicity against human PC3 cells assessed as cell viability at 30 uM after 48 hrs under hypoxic conditions by MTT assay (reference value: 100%); assay type: functional; conditions: PC-3, 48 h, read-out: Activity; in short: as §1
PC-3 [17] = experiment: Cytotoxicity against human PC3 cells assessed as cell viability at 100 uM after 48 hrs under hypoxic conditions by MTT assay (reference value: 100%); assay type: functional; conditions: PC-3, 48 h, read-out: Activity; in short: as §1
PC-3 [18] = experiment: Cytotoxicity against human PC3 cells assessed as cell viability at 200 uM after 48 hrs under hypoxic conditions by MTT assay (reference value: 100%); assay type: functional; conditions: PC-3, 48 h, read-out: Activity; in short: as §1
HT-29 [19] = experiment: Cytotoxicity against human HT-29 cells assessed as cell viability at 30 uM after 48 hrs under normoxic conditions by MTT assay (reference value: 100%); assay type: functional; conditions: Homo sapiens, HT-29, 48 h; read-out: Activity; in short: as §1
HT-29 [20] = experiment: Cytotoxicity against human HT-29 cells assessed as cell viability at 100 uM after 48 hrs under normoxic conditions by MTT assay (reference value: 100%); assay type: functional; conditions: Homo sapiens, HT-29, 48 h; read-out: Activity; in short: as §1
HT-29 [21] = experiment: Cytotoxicity against human HT-29 cells assessed as cell viability at 200 uM after 48 hrs under normoxic conditions by MTT assay (reference value: 100%); assay type: functional; conditions: Homo sapiens, HT-29, 48 h; read-out: Activity; in short: as §1
HT-29 [22] = experiment: Cytotoxicity against human HT-29 cells assessed as cell viability at 30 uM after 48 hrs under hypoxic conditions by MTT assay (reference value: 100%); assay type: functional; conditions: Homo sapiens, HT-29, 48 h; read-out: Activity; in short: as §1
HT-29 [23] = experiment: Cytotoxicity against human HT-29 cells assessed as cell viability at 100 uM after 48 hrs under hypoxic conditions by MTT assay (reference value: 100%); assay type: functional; conditions: Homo sapiens, HT-29, 48 h; read-out: Activity; in short: as §1
HT-29 [24] = experiment: Cytotoxicity against human HT-29 cells assessed as cell viability at 200 uM after 48 hrs under hypoxic conditions by MTT assay (reference value: 100%); assay type: functional; conditions: Homo sapiens, HT-29, 48 h; read-out: Activity; in short: as §1

| SMILES | Ki (Carbonic anhydrase 9) [nM] | Ki (Carbonic anhydrase 12) [nM] | Activity (HT-29 [1]) | IC50 (HT-29 [1]) [nM] | Activity (MDA-MB-231 [2]) | IC50 (MDA-MB-231 [2]) [nM] | Activity (PC-3 [3]) | IC50 (PC-3 [3]) [nM] | Activity (HT-29 [4]) | IC50 (HT-29 [4]) [nM] | Activity (MDA-MB-231 [5]) | IC50 (MDA-MB-231 [5]) [nM] | Activity (PC-3 [6]) | IC50 (PC-3 [6]) [nM] | viability at 200 µM (MDA-MB-231 [7]) [%] | viability at 30 µM (MDA-MB-231 [8]) [%] | viability at 100 µM (MDA-MB-231 [9]) [%] | viability at 200 µM (MDA-MB-231 [10]) [%] | viability at 100 µM (MDA-MB-231 [11]) [%] | viability at 30 µM (MDA-MB-231 [12]) [%] | other results |
| --- | --- | --- | --- | --- | --- | --- | --- | --- | --- | --- | --- | --- | --- | --- | --- | --- | --- | --- | --- | --- | --- |
| Cc1cc(C)[n+](-c2cc(S(N)(=O)=O)cc([N+](=O)[O-])c2O)c(C)c1.[O-][Cl+3]([O-])([O-])[O-] | 150 | 220 | Dose-dependent effect | > 200000 | Dose-dependent effect | < 30000 | Dose-dependent effect | 140000 | Dose-dependent effect | > 200000 | Dose-dependent effect | > 200000 | Dose-dependent effect | > 200000 | 98.3 | 40.7 | 2.9 | 4 | 111 | 98.9 | viability at 30 µM (PC-3 [13]): 77.4%; viability at 100 µM (PC-3 [14]): 58%; viability at 200 µM (PC-3 [15]): 50.3%; viability at 30 µM (PC-3 [16]): 97.7%; viability at 100 µM (PC-3 [17]): 104%; viability at 200 µM (PC-3 [18]): 88.9%; viability at 30 µM (HT-29 [19]): 101%; viability at 100 µM (HT-29 [20]): 97.2%; viability at 200 µM (HT-29 [21]): 89.4%; viability at 30 µM (HT-29 [22]): 72.2%; viability at 100 µM (HT-29 [23]): 62.5%; viability at 200 µM (HT-29 [24]): 59.4% |
| NS(=O)(=O)c1cc(O)c(O)c([N+](=O)[O-])c1 | 240 | 90 |  |  |  |  |  |  |  |  |  |  |  |  |  |  |  |  |  |  |  |
| NS(=O)(=O)c1cc([N+](=O)[O-])c(OC(=O)c2ccccc2)c([N+](=O)[O-])c1 | 90 | 70 |  |  |  |  |  |  |  |  |  |  |  |  |  |  |  |  |  |  |  |
| NS(=O)(=O)c1cc(NC(=O)Nc2c(F)c(F)c(F)c(F)c2F)c(O)c([N+](=O)[O-])c1 | 290 | 80 | Dose-dependent effect | > 200000 | Dose-dependent effect | > 200000 | Dose-dependent effect | > 200000 | Dose-dependent effect | > 200000 | Dose-dependent effect | 101000 | Dose-dependent effect | > 200000 | 40.5 | 95.7 | 66.7 | 60.2 | 50.2 | 56.2 | viability at 30 µM (PC-3 [13]): 69%; viability at 100 µM (PC-3 [14]): 61.7%; viability at 200 µM (PC-3 [15]): 60.2%; viability at 30 µM (PC-3 [16]): 63.2%; viability at 100 µM (PC-3 [17]): 53.2%; viability at 200 µM (PC-3 [18]): 50.6%; viability at 30 µM (HT-29 [19]): 106%; viability at 100 µM (HT-29 [20]): 102%; viability at 200 µM (HT-29 [21]): 99.6%; viability at 30 µM (HT-29 [22]): 75.6%; viability at 100 µM (HT-29 [23]): 70.2%; viability at 200 µM (HT-29 [24]): 65.3% |
| Cc1cc(NC(=O)Nc2cc(S(N)(=O)=O)cc([N+](=O)[O-])c2O)ccc1F | 370 | 880 |  |  |  |  |  |  |  |  |  |  |  |  |  |  |  |  |  |  |  |
| NS(=O)(=O)c1ccc(O)c([N+](=O)[O-])c1 | 120 | 160 |  |  |  |  |  |  |  |  |  |  |  |  |  |  |  |  |  |  |  |
| CC(=O)OC[C@@H]1O[C@@H](OC(C)=O)[C@@H](NC(=O)Nc2cc(S(N)(=O)=O)cc([N+](=O)[O-])c2O)[C@H](OC(C)=O)[C@H]1OC(C)=O | 290 | 790 | Dose-dependent effect | > 200000 | Dose-dependent effect | > 200000 | Dose-dependent effect | > 200000 | Dose-dependent effect | > 200000 | Dose-dependent effect | > 200000 | Dose-dependent effect | > 200000 | 65.9 | 100 | 111 | 103 | 90.7 | 99.5 | viability at 30 µM (PC-3 [13]): 59.6%; viability at 100 µM (PC-3 [14]): 67.5%; viability at 200 µM (PC-3 [15]): 68.3%; viability at 30 µM (PC-3 [16]): 91.5%; viability at 100 µM (PC-3 [17]): 85.2%; viability at 200 µM (PC-3 [18]): 70.6%; viability at 30 µM (HT-29 [19]): 111%; viability at 100 µM (HT-29 [20]): 100%; viability at 200 µM (HT-29 [21]): 103%; viability at 30 µM (HT-29 [22]): 95.6%; viability at 100 µM (HT-29 [23]): 79.8%; viability at 200 µM (HT-29 [24]): 84.8% |
